Results on three compounds are retold here after PubChem BioAssay AID588455 (Southern Research Specialized Biocontainment Screening …, 2011).

The structures appear in SMILES notation.

The test relates to HEp-2 RSV Long CPE inhibition, luminescence viability. Put plainly: RSV cytopathic effect inhibition in HEp-2 cells, dose response, cell-based, synthesized compounds, set 13 (AID 588455). The procedure, abridged:
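Detection: luminescence-based measurement of viral cytopathic effect. Material: HEp-2 human cells infected with RSV strain Long. Schedule: 6 days of virus and compound exposure at 37 °C. Read-out basis: % CPE inhibition and IC50 (4-parameter fit, 0–100 fixed). Reagent: RSV strain Long virus at MOI 0.45.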
In the case of `COCCCNC(=O)c1ccc(Cn2c(=O)c3ccccc3n(Cc3ccc(Br)cc3)c2=O)cc1`, the IC50 was 480 nM.

`COCCCNC(=O)c1ccc(Cn2c(=O)c3ccccc3n(Cc3ccc([N+](=O)[O-])cc3)c2=O)cc1`: the IC50 was 480 nM.

Consider `COCCCNC(=O)c1ccc(Cn2c(=O)c3ccccc3n(Cc3ccc(Cl)cc3)c2=O)cc1`, for which the 50% inhibitory concentration (IC50) was 970 nM.

As usually defined, the IC50 is the midpoint of a concentration-inhibition curve.
